Measurements gathered from unrelated publications.
Lines come from different studies, so protocols differ.
Target: Tyrosine-protein kinase Yes (YES1, Homo sapiens, UniProt P07947)

Compound | read-out | mode | technique | concentration | endpoint | value
Cc1nn(C)cc1-c1nc2c(N3CCN(Cc4ccc(Cl)cc4)CC3)c(Cl)cnc2[nH]1 | binding | – | competition with immobilised ligand | 1 µM | remaining binding | 96%
O=c1[nH]c2ccccc2n1C1CCN(Cc2ccc(-c3[nH]c4cc5ncnc5cc4nc3-c3ccccc3)cc2)CC1 | cell-free assay | – | – | 0.5 µM | remaining signal | 90.8%
Cn1cncc1[C@@](O)(COc1ccc(C#N)cc1-c1ccc(OC(F)(F)F)cc1)c1ccc(C#N)cc1 | cell-free assay | – | competition with immobilised ligand | 1 µM | remaining binding | 100%
Nc1ncc(-c2nc(N3CCOCC3)nc(N3CCOCC3)n2)c(C(F)F)n1 | binding | – | competition with immobilised ligand | 10 µM | remaining binding | 80%
CC(C)(C)c1cc(C=C(C#N)C#N)cc(Br)c1O | enzyme activity | inhibitor | – | 0.5 µM | remaining activity | 83%
COc1ncccc1-c1cnn2ccc(N3CCN(C(=O)OC(C)C)CC3)nc12 | binding | – | competition with immobilised ligand | 1 µM | remaining binding | 100%
Cn1cc(-c2cc(F)cc(N3CCn4c(cc5c4CCCC5)C3=O)c2CO)cc(Nc2ccc(N3CCN(C4COC4)CC3)cn2)c1=O | enzyme activity | inhibitor | – | 0.1 µM | inhibition | 11%
C#Cc1n[nH]c2c(-c3cn([C@@H](C)c4ccccn4)c(=O)[nH]c3=O)cc(F)cc12 | enzyme activity | inhibitor | – | 0.1 µM | inhibition | -3.4%
